Insulin prom inh = TRM-6 insulin promoter activity inhibition; TRM-6 cells (human fetal islet line), insulin promoter-eGFP reporter, imaging; reporter expression induced with tamoxifen; inhibition, % at 2 µM; actives 0.9% (n = 130,000); AID 1273;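 active means inhibition above the mean plus 3 SD, with well images judged a real hit on visual review, cut at about 60% in these data, passing the limit was not always enough; inconclusive means inhibition over the cutoff but images rejected on review; inactive means inhibition not above the cutoff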
Ins promoter up = MIN6 insulin promoter up-regulation | MIN6 insulin promoter-GFP reporter, high-content imaging; stronger effect = higher value | z-score at 5 µM | actives 0.3% (n = 190,000) | AID 1625;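 active means z-score above 3 at 5 µM with at least 500 cells counted in the well; inconclusive means wells under 500 cells, flagged as cytotoxic or low count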
Autophagy HCS = autophagy modulation, high-content screen. calls only at 10 µM (by protocol). actives 0.98% (n = 190,000). AID 463193. MEF GFP-LC3 puncta imaging; test concentration mostly 10 µM;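 active means percentage of spot-positive cells more than 3 SD above its plate mean, without a fluorescence outlier flag or 80% toxicity; inconclusive means no clear call, values can overlap the other calls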
Dynein transport = blocks dynein driven cargo transport along microtubules | z-score, hits read low | AID 1381 | actives 0.47% (n = 220,000) | 3617.4 mouse cells, GR-EGFP nuclear translocation imaging; test concentration mostly 20 µM; stimulated with dexamethasone, 1 µM; stronger effect = lower value;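 active means plate z-score of nuclear minus cytoplasmic receptor signal below a set negative limit, without overly bright fluorescence or cell loss, cut at about -3.5 in these data, passing the limit was not always enough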;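 further: z-score of nuclear minus cytoplasmic ring GR-EGFP intensity difference per well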
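Buffer or medium: Induction medium lacking tetracycline, stripped serum | Also added: Dexamethasone agonist, 1.0 µM final, for 30 min | Timing: 48 h induction, 1 h compound, 30 min dex at 37 °C | Detection: Formaldehyde fixation, Hoechst nuclear stain, 10x automated fluorescence imaging | Measure: Nuclear versus cytoplasmic GR-EGFP signal, averaged per well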
Large screens that a line does not name were inactive; ! = not confirmed by another sample. Only some compounds are listed: those with a hit (about 2% of all), similar ones and a draw of the others.

Nc1c(C(=O)NCCN2CCOCC2)c2nc3ccccc3nc2n1-c1ccc2c(c1)OCO2	Autophagy HCS active (no result: Insulin prom inh)
O=C(O)CC12CSc3[nH]c(=O)sc3C1c1ccccc1OC2=O (stereo not drawn)	Ins promoter up 3.2 (no result: Insulin prom inh)
COc1ccccc1-c1nnc(NC(=O)c2ccc3c(c2)OCO3)s1	Autophagy HCS active
O=C(Nc1ccccc1)c1ccccc1C(=O)N1CCCCC1	none
Cc1ccc(NC(=O)CSc2nc3ccccc3c(=O)n2CCCN2CCCCC2)cc1C	Autophagy HCS active
COc1cc([C@@H]2[C@H]3CN(C)CC=C3C(C#N)=C(N)C2(C#N)C#N)cc2c1OCO2	Autophagy HCS active (no result: Insulin prom inh, Ins promoter up)
CC(=O)Nc1ccc(NC2=C/C(=N/S(=O)(=O)c3cccs3)c3ccccc3C2=O)cc1	Ins promoter up inconclusive, Autophagy HCS active
CCc1cc(=O)oc2cc3occ(C)c3cc12	none
O=C1CCC(=O)N1CCC(c1ccc(F)cc1)c1ccco1 (stereo not drawn)	none (no result: Ins promoter up)
C=CC(C)N1C(=O)S/C(=C\c2ccc(N3CCOCC3)cc2C)C1=O (stereo not drawn)	none
CCN(c1ccc(NC(=O)COC(=O)CCc2cc(OC)c(OC)c(OC)c2)cc1)C(C)C	none
CCCCCCCCC(=O)N/N=C(\C)c1cccnc1	none (no result: Ins promoter up)
CCn1c(SCC(=O)NNC(=O)c2ccc(OC)cc2)nnc1-c1cccnc1	none (no result: Insulin prom inh)
COc1ccc(NC(=O)c2ccco2)cc1NC(=O)c1cccc(OC(C)C)c1	Autophagy HCS active (no result: Insulin prom inh)
Brc1ccc(Oc2nsnc2N2CCOCC2)cc1	Ins promoter up 3.9
COC(=O)c1nn2c(C(F)(F)F)cc(-c3ccc(Br)o3)nc2c1Br	Autophagy HCS active
CCOC(=O)N1CCN(C(=O)c2ccc3nc(C)sc3c2)CC1	Insulin prom inh 71.4
CCC(CC)C1=NN2C(=N)/C(=C\c3cc(C)n(-c4cccc(C)c4)c3C)C(=O)N=C2S1	Autophagy HCS active
COCCNC(=O)CCCn1c(=O)c2cc(OC)c(OC)cc2n(CC(=O)NCCC2=CCCCC2)c1=O	Insulin prom inh 75
O=C(NCc1ccco1)c1nn2c(C(F)(F)F)cc(-c3cccs3)nc2c1Br	none
O=c1c2ccccc2sn1-c1cc(S(=O)(=O)N2CCOCC2)ccc1N1CCCC1	none (no result: Ins promoter up)
Cc1cc(C)c2c(N)c(C(=O)c3ccccc3)sc2n1	none (no result: Insulin prom inh, Autophagy HCS)
CCOc1ccc(S(=O)(=O)n2cc(-c3ccc(F)cc3)c(N)n2)cc1	Insulin prom inh 86.7 (no result: Ins promoter up)
Cc1c2ccccc2nc2c(F)c(N(C)C)c(F)c(F)c12	Autophagy HCS active
CN1/C(=C\C=Nc2ccc3ccccc3c2)C(C)(C)c2ccccc21	Autophagy HCS active
Nc1cc(Cl)ccc1Oc1ccccc1	none
Cc1nnc(NC(=O)c2cccc(S(=O)(=O)N3CCOCC3)c2)s1	none (no result: Ins promoter up)
Cc1ccc(C=Nc2ccccc2C(=O)Nc2ccccc2)cc1	none
Cc1snc(S(=O)(=O)/C(C#N)=N/Nc2cccc(C(F)(F)F)c2)c1C#N	Insulin prom inh 75
COC(=O)c1ccccc1NC(=O)c1cc(-c2cccs2)on1	Autophagy HCS active
CC(=O)c1cccc(NC(=O)/C=C/c2ccc([N+](=O)[O-])s2)c1	Ins promoter up inconclusive
CC12CN(C(=O)c3ccccc3Br)CC(C)(CN(C(=O)c3ccccc3Br)C1)C2=O	none (no result: Insulin prom inh, Autophagy HCS)
N#Cc1c(NCCN)nc(NCc2ccccc2)c2c1CCN(Cc1ccccc1)C2	Autophagy HCS active
CCCCCCCCCCCCCCCCn1cc[n+](C)c1	Ins promoter up inconclusive, Autophagy HCS active
Cc1cc(=O)[nH]c2c1c(C)nn2-c1ccccc1	Insulin prom inh 61
Cc1cc(C)n(-c2cccc(CN(C)Cc3nc(-c4cnccn4)no3)c2)n1	none (no result: Insulin prom inh)
O=C(O)c1ccccc1C(=O)N1CCN(c2cccc(Cl)c2)CC1	none (no result: Ins promoter up)
Nc1cc(C(=O)O)c(Oc2ccc(Cl)cc2Cl)cc1C(=O)O	Insulin prom inh 67
CNC(=S)N/N=C1\C(=O)c2cccc3cccc1c23	Autophagy HCS active
COc1cccc(-c2nn(C)c3sc(C(=O)NCc4ccc(C)o4)cc23)c1	Insulin prom inh 62.5
Cc1cc(C)nc(Nc2n[nH]c(-c3ccccc3Br)n2)n1	none
CCN(CC)S(=O)(=O)c1cccc(NC(=O)c2ccccc2Br)c1	Insulin prom inh 77
CCn1c(Cn2nnc(-c3ccccc3)n2)nnc1SCC(=O)Nc1ccc(C(C)=O)cc1	Ins promoter up 4.9
COC(=O)c1cccc(-c2ccc(C(c3c(C)[nH][nH]c3=O)c3c(C)[nH][nH]c3=O)o2)c1	none (no result: Insulin prom inh)
CCCc1nn(C)c(C(=O)Nc2cccc3ccccc23)c1Cl	Autophagy HCS active
O=C(CCl)Nc1cccc2ncccc12	Ins promoter up 4
Cc1ccc(C)[n+](CC(=O)c2ccc(-c3ccccc3)cc2)c1	none
CC(C)C(NC(=O)c1cccnc1)C(=O)O (stereo not drawn)	none (no result: Insulin prom inh, Ins promoter up)
COCC(=O)N(Cc1cc2ccc(C)c(C)c2n2nnnc12)C1CCCC1	none (no result: Insulin prom inh)
Oc1ccccc1C1CC(c2cccs2)=NC(c2cccc(Br)c2)N1 (stereo not drawn)	none
Oc1ccc(/C=N/NC(=S)NCc2ccco2)cc1	none
O=C(c1ccc(COc2ccccc2Cl)o1)N1CCN(Cc2ccc3c(c2)OCO3)CC1	Autophagy HCS active!
O=C(c1ccccc1)c1c2c(cc3sc4ccccc4[n+]13)-c1cccc3cccc-2c13	Ins promoter up inconclusive, Autophagy HCS active
CCn1cc(CNCc2cn(C)nc2-c2ccc(C3CCCCC3)cc2)cn1	none (no result: Insulin prom inh)
COc1ccc(C(=O)NC(C(=O)NCC2CCCO2)C(C)C)cc1 (stereo not drawn)	Insulin prom inh 82
Cc1sc2ncnc(Sc3nnnn3-c3ccccc3)c2c1C	none (no result: Insulin prom inh)
CSc1nc(-c2ccccc2)nn1C(=O)c1ccc(Cl)cc1	none (no result: Ins promoter up)
CCCc1cc(=O)[nH]c(SCC(=O)N(C)CC(=O)Nc2ccccc2CC)n1	none (no result: Insulin prom inh)
O=C1NCN(c2ccccc2)C12CCN(CCCC(c1ccc(F)cc1)c1ccc(F)cc1)CC2	Autophagy HCS active
CCOc1ncccc1C(=O)OCc1ccccc1	none
Nc1c(C(=O)NCCN2CCOCC2)c2nc3ccccc3nc2n1CCc1ccccc1	none (no result: Insulin prom inh)
Cc1n[nH]c(C)c1N1C(=O)c2cccc3c(N4CCCCCC4)ccc(c23)C1=O	Autophagy HCS active (no result: Insulin prom inh, Ins promoter up)
COc1ccc2cc(/C(C)=N/NC(=S)Nc3cc(S(=O)(=O)N4CCOCC4)ccc3N3CCOCC3)ccc2c1	Autophagy HCS active (no result: Insulin prom inh)
Cc1cc(C(=O)CSc2nnc(N)s2)c(C)n1CCc1ccc(Cl)cc1	none
COc1ccc(CCNC(=O)CCc2ccc(S(=O)(=O)NC(C)C)cc2)cc1	Insulin prom inh 71.4
O=C(O)c1nn(-c2cccc(Cl)c2)c(=O)cc1O	none
COc1ccc(C(c2sc3nc(C)nn3c2O)N2CCC(C(N)=O)CC2)cc1OC (stereo not drawn)	Insulin prom inh 80
CCOC(=O)C(C)(C)Sc1nc2c(cnn2-c2ccc(C)cc2)c(=O)[nH]1	Insulin prom inh 100 (no result: Ins promoter up)
COc1ccccc1N1CCN(C(=O)CCCn2nc(C)c([N+](=O)[O-])c2C)CC1	none (no result: Insulin prom inh)
O=C(/C=C/c1cn(CC(O)CN2CCCCC2)c2ccccc12)c1cccs1 (stereo not drawn)	Ins promoter up 4.6, Autophagy HCS active (no result: Insulin prom inh)
CCNc1nc(NC(C)C)nc(OCC)n1	Insulin prom inh 72
CC(C)c1ccc(C(O)P(=O)(OC2CCCCC2)OC2CCCCC2)cc1 (stereo not drawn)	none (no result: Insulin prom inh, Autophagy HCS)

Assay outcomes: PubChem, several laboratories
